Assays:
[1] = molecular target: Replicase polyprotein 1ab (Severe acute respiratory syndrome coronavirus 2, UniProt P0DTD1); experiment: Inhibition of recombinant SARS-CoV-2 3CLpro using Dacyl-KTSAVLQSGFRKME-Edans as substrate preincubated for 10 mins followed by substrate addition measured for 5 mins by FRET assay
SARS-CoV-2 = experiment: Antiviral activity against SARS-CoV-2 WIV04 infected in African green monkey Vero E6 cells assessed as reduction in viral replication preincubated cells for 1 hr followed by viral infection for 24 hrs by real-time fluorescence quantitative PCR method; assay type: functional, organism-based; settings: Severe acute respiratory syndrome coronavirus 2, WIV04, Vero C1008
[2] = AUC (0 to t) in ICR mouse at 10 mg/kg, iv measured for 24 hrs by LC-MS/MS analysis; assay type: ADME, organism-based; settings: in vivo
How it was run: (§1)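 Male/female unspecified ICR mice, three per group, randomly assigned, given a single intravenous dose of 10 mg/kg. Whole blood was drawn at 0.083, 0.25, 0.5, 1, 2, 4, 8 and 24 h. Plasma (20 μL) was precipitated with MeOH containing internal standard, then analysed by LC-MS/MS. Parameters came from non-compartmental analysis.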

[3] = Half life in ICR mouse at 10 mg/kg, iv measured for 24 hrs by LC-MS/MS analysis; assay type: ADME, organism-based; settings: in vivo; how it was run: as §1
[4] = AUC (0 to infinity) in ICR mouse at 10 mg/kg, iv measured for 24 hrs by LC-MS/MS analysis; assay type: ADME, organism-based; settings: in vivo; how it was run: as §1
[5] = Cmax in ICR mouse at 20 mg/kg, po measured for 24 hrs by LC-MS/MS analysis; assay type: ADME, organism-based; settings: in vivo
How it was run: (§2)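 ICR mice, three per group, randomly assigned, received a single 20 mg/kg oral dose, with a parallel 10 mg/kg IV group for bioavailability. Blood was sampled at 0.25, 0.5, 1, 2, 4, 6, 8 and 24 h. Plasma was protein-precipitated with MeOH plus internal standard and quantified by LC-MS/MS. Parameters came from non-compartmental analysis.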

[6] = molecular target: Procathepsin L (Homo sapiens) (UniProt P07711); experiment: Inhibition of cathepsin L (unknown origin) using Z-FR-AMC at 20 uM as substrate measured for 10 mins by fluorescence based assay relative to control
[7] = AUC (0 to t) in ICR mouse at 20 mg/kg, po measured for 24 hrs by LC-MS/MS analysis; assay type: ADME, organism-based; settings: in vivo; how it was run: as §2
[8] = Oral bioavailability in ICR mouse at 20 mg/kg measured for 24 hrs by LC-MS/MS analysis; assay type: ADME, organism-based; settings: in vivo; how it was run: as §2
[9] = Selectivity index, ratio of CC50 for African green monkey Vero E6 cells to EC50 for SARS-CoV-2 WIV04 infected in African green monkey Vero E6 cells; assay type: toxicity; settings: read-out: Ratio CC50/EC50
Vero C1008 = experiment: Cytotoxicity against African green monkey Vero E6 cells incubated for 48 hrs by Luminescent cell viability assay; assay type: toxicity, cell-based; settings: chlorocebus sabaeus, vero c1008, 48 h
How it was run: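 Vero E6 cells were seeded at 2.5 × 10³/well and grown 48 h, then exposed to compound at 0.5–200 μM for a further 48 h (n = 3). Viability was read by a luminescent cell-viability reagent after 10 min. Values came from curve fitting.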

[10] = Half life in ICR mouse at 20 mg/kg, po measured for 24 hrs by LC-MS/MS analysis; assay type: ADME, organism-based; settings: in vivo; how it was run: as §2
[11] = molecular target: Chymotrypsinogen A (Bos taurus) (UniProt P00766); experiment: Inhibition of bovine pancreatic alpha-chymotrypsin using N-succinyl-AAPF-AMC as substrate at 20 uM preincubated for 10 mins followed by substrate addition measured for 10 mins by fluorescence based assay relative to control; settings: time 20.0 min
How it was run: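 Chymotrypsin (5 nM final) was preincubated 10 min with 20 μM compound in PBS, pH 7.4. The reaction was started with N-succinyl-AAPF-AMC (10 μM final). Fluorescence (ex 380/em 460 nm) was read every 1 min for 10 min.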

[12] = AUC (0 to infinity) in ICR mouse at 20 mg/kg, po measured for 24 hrs by LC-MS/MS analysis; assay type: ADME, organism-based; settings: in vivo; how it was run: as §2

Chain of Procathepsin L (Homo sapiens) (P07711 114-333 limits assumed): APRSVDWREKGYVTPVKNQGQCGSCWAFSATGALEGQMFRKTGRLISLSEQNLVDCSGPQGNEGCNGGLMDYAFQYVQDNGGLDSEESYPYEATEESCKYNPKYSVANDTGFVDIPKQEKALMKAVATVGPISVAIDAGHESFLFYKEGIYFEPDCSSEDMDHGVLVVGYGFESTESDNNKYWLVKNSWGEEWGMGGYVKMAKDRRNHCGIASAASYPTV

For `COc1ccc(C[C@H](NS(=O)(=O)C(F)(F)F)C(=O)N2[C@@H]3CC[C@@H](C3)[C@H]2C(=O)N[C@@H](C[C@@H]2CCNC2=O)C(=O)c2nc3ccccc3s2)cc1`, the IC50 [1] was 5.34 µM.
In the case of `O=C1NCC[C@H]1C[C@H](NC(=O)[C@@H]1[C@H]2CC[C@H](C2)N1C(=O)[C@@H](NS(=O)(=O)C(F)(F)F)C12CC3CC(CC(C3)C1)C2)C(=O)c1nc2ccccc2s1`, the IC50 [1] is reported as 1.65 µM, the EC50 (SARS-CoV-2) is reported as 0.18 µM and the AUCt [2] is reported as 33780 ng·h/mL. For the same compound, the t1/2 [3] was 82.8 min, the AUC [4] was 34308 ng·h/mL and the Cmax [5] was 9327 ng/mL. For the same compound, the inhibition [6] was 27%, the AUCt [7] was 32473 ng·h/mL and the F [8] was 48.1%. The selectivity ratio [9] was 300, the CC50 (Vero C1008) was 54 µM and the t1/2 [10] was 126 min. For the same compound, the inhibition [11] was 55.8% and the AUC [12] was 33207 ng·h/mL.
For `[2H]C([2H])([2H])C(=O)N[C@H](C(=O)N1[C@@H]2CC[C@@H](C2)[C@H]1C(=O)N[C@@H](C[C@@H]1CCNC1=O)C(=O)c1nc2ccccc2s1)C(C)(C)C`, the IC50 [1] was 0.527 µM.
For `O=C1NCC[C@H]1C[C@H](NC(=O)[C@@H]1[C@H]2CC[C@H](C2)N1C(=O)[C@H](CC1CCCCC1)NS(=O)(=O)C(F)(F)F)C(=O)c1nc2ccccc2s1`, the IC50 [1] was 5.14 µM.
`CC(C)(C)[C@H](NC(=O)C(F)(F)F)C(=O)N1C[C@H]2[C@@H]([C@H]1C(=O)N[C@H](C#N)C[C@@H]1CCNC1=O)C2(C)C` [NIRMATRELVIR] gave an AUCt [2] of 2240 ng·h/mL, a t1/2 [3] of 25.2 min and an AUC [4] of 2241 ng·h/mL. For the same compound, the Cmax [5] was 1819 ng/mL, the AUCt [7] was 1023 ng·h/mL and the F [8] was 22.85%. For the same compound, the CC50 (Vero C1008) was greater than 500 µM, the t1/2 [10] was 30.6 min and the AUC [12] was 1029 ng·h/mL.
With `CC(C)(F)C(=O)N[C@H](C(=O)N1[C@@H]2CC[C@@H](C2)[C@H]1C(=O)N[C@@H](C[C@@H]1CCNC1=O)C(=O)c1nc2ccccc2s1)C(C)(C)C` the IC50 [1] was 1.27 µM.
With `CN(C)S(=O)(=O)N[C@H](C(=O)N1[C@@H]2CC[C@@H](C2)[C@H]1C(=O)N[C@@H](C[C@@H]1CCNC1=O)C(=O)c1nc2ccccc2s1)C(C)(C)C` the IC50 [1] was 0.584 µM.
For `CC(C)(C)[C@H](NS(=O)(=O)C(F)(F)F)C(=O)N1[C@@H]2CC[C@@H](C2)[C@H]1C(=O)N[C@@H](C[C@@H]1CCNC1=O)C(=O)c1nc2ccccc2s1`, the IC50 [1] was 0.868 µM, the EC50 (SARS-CoV-2) was 0.32 µM and the AUCt [2] was 3783 ng·h/mL. The t1/2 [3] was 44.4 min, the AUC [4] was 3857 ng·h/mL and the Cmax [5] was 3342 ng/mL. It also gave an AUCt [7] of 5143 ng·h/mL, an F [8] of 67.98% and a selectivity ratio [9] of 429. It also gave a CC50 (Vero C1008) of 137 µM, a t1/2 [10] of 45.6 min and an AUC [12] of 5153 ng·h/mL.
For `CC(C)(C)OC(=O)N[C@H](C(=O)N1[C@@H]2CC[C@@H](C2)[C@H]1C(=O)N[C@@H](C[C@@H]1CCNC1=O)C(=O)c1nc2ccccc2s1)C(C)(C)C`, the IC50 [1] was 5 µM.
In the case of `CC(C)(C)OC[C@H](NS(=O)(=O)C(F)(F)F)C(=O)N1[C@@H]2CC[C@@H](C2)[C@H]1C(=O)N[C@@H](C[C@@H]1CCNC1=O)C(=O)c1nc2ccccc2s1`, the IC50 [1] is reported as 2.74 µM.
`CC(C)(C)[C@H](NC(=O)C(F)(F)F)C(=O)N1[C@@H]2CC[C@@H](C2)[C@H]1C(=O)N[C@@H](C[C@@H]1CCNC1=O)C(=O)c1nc2ccccc2s1` showed an IC50 [1] of 0.11 µM, an AUCt [2] of 2281 ng·h/mL and a t1/2 [3] of 28.2 min. The AUC [4] was 2284 ng·h/mL, the Cmax [5] was 1597 ng/mL and the AUCt [7] was 2155 ng·h/mL. The F [8] was 47.25%, the t1/2 [10] was 54.6 min and the AUC [12] was 2161 ng·h/mL.
